Data published in publication PMC5094435 (Saudi Pharmaceutical Journal : SPJ, 2015).
In brackets after ≈: the same amount, converted by molar mass.

How the values were obtained:
[1] = tested on: Aspergillus flavus; test: Antifungal activity; type: cell-based; details: read-out: MIC, A. flavus
Summary of the method: (§1)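 Run by the poison food technique against Aspergillus niger and Aspergillus flavus. Fluconazole was the reference drug.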

[2] = tested on: carrageenan induced edema; test: Anti-inflammatory activity, carrageenan induced rat paw edema; type: in vivo, Wistar rats; details: inhibition of edema, rats
Summary of the method: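 Used the Winter et al. paw oedema method in Wistar rats of either sex (160–200 g), housed six per cage and acclimatised 48 h. Percent inhibition of oedema was calculated at 1, 2, 3 and 4 h. Diclofenac served as the standard drug.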

[3] = tested on: Staphylococcus aureus (MTCC 96); test: Antibacterial activity; type: cell-based; details: MTCC96, read-out: MIC, S. aureus
Summary of the method: (§2)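 Screened by a standard method against S. aureus MTCC 96, B. subtilis MTCC 121, E. coli MTCC 1652 and P. aeruginosa MTCC 741. Ciprofloxacin was the reference antibiotic. Only compounds active at 100 μg/mL went on to MIC determination.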

[4] = tested on: Pseudomonas aeruginosa (MTCC 741); test: Antibacterial activity; type: cell-based; details: for MIC: Pseudomonas aeruginosa, MTCC741, read-out: MIC, P. aeruginosa; for MIC, P. aeruginosa: P. aeruginosa (MTCC 741)
Summary of the method: as §2

[5] = tested on: Bacillus subtilis (MTCC 121); test: Antibacterial activity; type: cell-based; details: MTCC121, read-out: MIC, B. subtilis
Summary of the method: as §2

[6] = tested on: Aspergillus niger; test: Antifungal activity; type: cell-based; details: read-out: MIC, A. niger
Summary of the method: as §1

[7] = tested on: Escherichia coli (MTCC 1652); test: Antibacterial activity; type: cell-based; details: for MIC: Escherichia coli, MTCC1652, read-out: MIC, E. coli; for MIC, E. coli: E. coli (MTCC 1652)
Summary of the method: as §2

| SMILES | MIC [1] [µg/mL] | % Inhibition ± SEM After 1 h [2] | % Inhibition ± SEM After 2 h [2] | % Inhibition ± SEM After 3 h [2] [%] | % Inhibition ± SEM After 4 h [2] | MIC [3] [µg/mL] | MIC [4] [µg/mL] | MIC [5] [µg/mL] | MIC [6] [µg/mL] | MIC [7] [µg/mL] | MIC, P. aeruginosa [4] | MIC, E. coli [7] |
| --- | --- | --- | --- | --- | --- | --- | --- | --- | --- | --- | --- | --- |
| O=C1C(=Cc2cc3ccccc3nc2Cl)C=C(c2ccc3ccccc3c2)N1Cc1ccccc1 [Compound 7a, 1-Benzyl-3-[(2-chloroquinolin-3-yl)methylene]-5-(naphthalene-2-yl)-1H-pyrrol-2(3H)-one] | > 100 | 52 ± 0.13^∗ % | 62 ± 0.27^∗∗ % | 28 ± 0.34 | 57 ± 0.13^∗∗ % | 50 (≈ 106 µM) | > 100 | > 100 | 50 (≈ 106 µM) | 25 (≈ 52.9 µM) | – | – |
| O=C(O)c1cn(C2CC2)c2cc(N3CCNCC3)c(F)cc2c1=O [Standard-1, Ciprofloxacin, reference compound] | – | – | – | – | – | 6.25 (≈ 18.9 µM) | 6.25 (≈ 18.9 µM) | – | – | 6.25 (≈ 18.9 µM) | – | – |
| Cc1ccc2nc(Cl)c(C=C3C=C(c4ccc5ccccc5c4)OC3=O)cc2c1 [Compound 5c, 3-[(2-Chloro-6-methylquinolin-3-yl)methylene]-5-(naphthalene-2-yl)furan-2(3H)-one] | > 100 | 69 ± 0.12^∗∗ % | 66 ± 0.25^∗∗ % | 47 ± 0.17 | 59 ± 0.12^∗∗ % | 25 (≈ 62.8 µM) | > 100 | 50 (≈ 126 µM) | 50 (≈ 126 µM) | > 100 | did not show any inhibition | did not show any inhibition |
| Cc1ccc2nc(Cl)c(C=C3C=C(c4ccc5ccccc5c4)NC3=O)cc2c1 [Compound 6c, 3-[(2-Chloro-6-methylquinolin-3-yl)methylene]-5-(naphthalene-2-yl)-1H-pyrrol-2(3H)-one] | 12.5 (≈ 31.5 µM) | 32 ± 0.02% | 55 ± 0.22^∗∗ % | 47 ± 0.24 | 42 ± 0.20% | 12.5 (≈ 31.5 µM) | 50 (≈ 126 µM) | 12.5 (≈ 31.5 µM) | 25 (≈ 63 µM) | > 100 | – | – |
| Cc1ccc2nc(Cl)c(C=C3C=C(c4ccc(-c5ccccc5)cc4)OC3=O)cc2c1 [Compound 5g, 3-[(2-Chloro-6-methylquinolin-3-yl)methylene]-5-(biphenyl-4-yl)furan-2(3H)-one] | 50 (≈ 118 µM) | 67 ± 0.12^∗∗ % | 62 ± 0.11^∗∗ % | 46 ± 0.33 | 56 ± 0.06^∗∗ % | 25 (≈ 59 µM) | > 100 | 50 (≈ 118 µM) | 50 (≈ 118 µM) | > 100 | did not show any inhibition | did not show any inhibition |
| O=C1OC(c2ccc3ccccc3c2)=CC1=Cc1cc2ccccc2nc1Cl [Compound 5a, 3-[(2-Chloroquinolin-3-yl)methylene]-5-(naphthalene-2-yl)furan-2(3H)-one] | > 100 | 67 ± 0.14^∗∗ % | 62 ± 0.11^∗∗ % | 46 ± 0.26 | 57 ± 0.27^∗∗ % | 50 (≈ 130 µM) | > 100 | 50 (≈ 130 µM) | 50 (≈ 130 µM) | > 100 | did not show any inhibition | did not show any inhibition |
| O=C1OC(c2ccc(-c3ccccc3)cc2)=CC1=Cc1cc2ccccc2nc1Cl [Compound 5e, 3-[(2-Chloroquinolin-3-yl)methylene]-5-(biphenyl-4-yl)furan-2(3H)-one] | 50 (≈ 122 µM) | 63 ± 0.09^∗ % | 60 ± 0.22^∗∗ % | 53 ± 0.18 | 59 ± 0.12^∗∗ % | 25 (≈ 61 µM) | > 100 | 50 (≈ 122 µM) | 25 (≈ 61 µM) | > 100 | – | – |
| O=C1NC(c2ccc3ccccc3c2)=CC1=Cc1cc2cc([N+](=O)[O-])ccc2nc1Cl [Compound 6d, 3-[(2-Chloro-6-nitroquinolin-3-yl)methylene]-5-(naphthalene-2-yl)-1H-pyrrol-2(3H)-one] | 12.5 (≈ 29.2 µM) | 58 ± 0.25^∗ % | 60 ± 0.22^∗∗ % | 29 ± 0.16 | 48 ± 0.15^∗ % | 6.25 (≈ 14.6 µM) | 12.5 (≈ 29.2 µM) | 6.25 (≈ 14.6 µM) | 6.25 (≈ 14.6 µM) | 12.5 (≈ 29.2 µM) | – | – |
| O=C1NC(c2ccc3ccccc3c2)=CC1=Cc1cc2ccccc2nc1Cl [Compound 6a, 3-[(2-Chloroquinolin-3-yl)methylene]-5-(naphthalene-2-yl)-1H-pyrrol-2(3H)-one] | 25 (≈ 65.3 µM) | 64 ± 0.06^∗ % | 53 ± 0.18^∗∗ % | 49 ± 0.10 | 36 ± 0.32% | 25 (≈ 65.3 µM) | 50 (≈ 131 µM) | 25 (≈ 65.3 µM) | 25 (≈ 65.3 µM) | > 100 | – | – |
| O=C1NC(c2ccc(-c3ccccc3)cc2)=CC1=Cc1cc2cc([N+](=O)[O-])ccc2nc1Cl [Compound 6h, 3-[(2-Chloro-6-nitroquinolin-3-yl)methylene]-5-(biphenyl-4-yl)-1H-pyrrol-2(3H)-one] | 25 (≈ 55.1 µM) | 58 ± 0.19^∗ % | 58 ± 0.05^∗∗ % | 50 ± 0.18 | 48 ± 0.15^∗ % | 6.25 (≈ 13.8 µM) | 25 (≈ 55.1 µM) | 12.5 (≈ 27.5 µM) | 25 (≈ 55.1 µM) | 25 (≈ 55.1 µM) | – | – |
| Cc1ccc2nc(Cl)c(C=C3C=C(c4ccc(-c5ccccc5)cc4)NC3=O)cc2c1 [Compound 6g, 3-[(2-Chloro-6-methylquinolin-3-yl)methylene]-5-(biphenyl-4-yl)-1H-pyrrol-2(3H)-one] | 12.5 (≈ 29.6 µM) | 52 ± 0.08^∗ % | 48 ± 0.24^∗∗ % | 25 ± 0.17 | 36 ± 0.19% | 25 (≈ 59.1 µM) | 50 (≈ 118 µM) | 12.5 (≈ 29.6 µM) | 25 (≈ 59.1 µM) | 50 (≈ 118 µM) | – | – |
| O=C1C(=Cc2cc3ccccc3nc2Cl)C=C(c2ccc(-c3ccccc3)cc2)N1Cc1ccccc1 [Compound 7e, 1-Benzyl-3-[(2-chloroquinolin-3-yl)methylene]-5-(biphenyl-4-yl)-1H-pyrrol-2(3H)-one] | > 100 | 78 ± 0.12^∗∗ % | 51 ± 0.11^∗∗ % | 44 ± 0.08 | 41 ± 0.08% | 50 (≈ 100 µM) | > 100 | > 100 | 50 (≈ 100 µM) | > 100 | did not show any inhibition | did not show any inhibition |
| OC(Cn1cncn1)(Cn1cncn1)c1ccc(F)cc1F [Standard-2, Fluconazole, reference compound] | 6.25 (≈ 20.4 µM) | – | – | – | – | – | – | 6.25 (≈ 20.4 µM) | 6.25 (≈ 20.4 µM) | – | – | – |
